From ChEMBL document CHEMBL3352122, “Design, synthesis and evaluation of 2-aminothiazole derivatives as sphingosine kinase inhibitors” (Bioorg Med Chem, 2014) come the findings set out here.

Calls of active or inactive are those of the source. No cut-off for these calls is given here.

In one data set the target is T1, Sphingosine kinase 2 (Homo sapiens, UniProt Q9NRA0).
T1 sequence (Q9NRA0 whole entry): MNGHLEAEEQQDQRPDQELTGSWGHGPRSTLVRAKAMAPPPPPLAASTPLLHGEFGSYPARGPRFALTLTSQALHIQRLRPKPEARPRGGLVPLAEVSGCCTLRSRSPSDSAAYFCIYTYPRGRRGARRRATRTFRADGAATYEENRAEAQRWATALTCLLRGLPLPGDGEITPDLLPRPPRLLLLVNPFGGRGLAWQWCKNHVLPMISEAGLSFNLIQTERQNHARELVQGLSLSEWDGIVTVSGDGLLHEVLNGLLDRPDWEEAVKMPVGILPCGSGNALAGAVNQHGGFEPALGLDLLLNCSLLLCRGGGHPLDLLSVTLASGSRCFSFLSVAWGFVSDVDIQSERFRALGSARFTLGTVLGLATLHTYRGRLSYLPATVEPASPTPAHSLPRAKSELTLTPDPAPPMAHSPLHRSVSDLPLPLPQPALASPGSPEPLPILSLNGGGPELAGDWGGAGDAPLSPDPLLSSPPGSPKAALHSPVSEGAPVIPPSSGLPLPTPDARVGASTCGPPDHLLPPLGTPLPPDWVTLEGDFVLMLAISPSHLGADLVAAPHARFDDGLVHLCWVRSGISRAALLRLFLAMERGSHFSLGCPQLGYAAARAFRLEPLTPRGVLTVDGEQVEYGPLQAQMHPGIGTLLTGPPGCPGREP
The data set can be described thus: Inhibition of human recombinant Sphk2 after 60 mins by ADP2 fluorescence intensity assay.
Conditions: not given
An outline of the steps: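 Recombinant human SphK2 pre-incubated 15 min at RT with inhibitor at eight increasing concentrations, then reacted with D-erythro-sphingosine and ATP for 60 min at RT, keeping substrate conversion at 10–15% within the linear range. […] IC50 was derived from the concentration–inhibition data.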
For `Cc1csc(Nc2nc(-c3nccs3)cs2)n1`, the concentration for half-maximal inhibition (IC50) – broadly, the concentration that inhibits the measured activity by half – stood at 6.5 µM.

The target of another data set is T2, Sphingosine kinase 2 (Homo sapiens) (UniProt Q9NRA0).
T2 sequence (whole entry): T1 sequence (Q9NRA0 whole entry)
Description: Inhibition of human recombinant Sphk2 at 10 uM after 60 mins by ADP2 fluorescence intensity assay.
Conditions: not given
An outline of the steps: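 Human recombinant SphK2 (stock 0.5 mg/mL in Tris-HCl pH 8.0/imidazole/DTT/glycerol) pre-incubated 15 min at RT with compound at 10 µM or DMSO. Reaction with D-erythro-sphingosine and ATP ran 60 min at RT at 10–15% substrate conversion. ADP was read by Transcreener ADP² FI competitive fluorescence against an ATP/ADP standard curve. % inhibition vs DMSO given as mean ± SEM of five independent experiments, one-sample t-test.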
On to `COc1ccc(Nc2nc(C34CC5CC(CC(C5)C3)C4)cs2)cc1`, for which the inhibition (usually the relative decrease from the control value, in per cent) is “inactive”.

Turning to `FC(F)(F)c1ccc(Nc2nc(-c3ccc(Cl)cc3)cs2)cc1`, the inhibition result was “inactive”.

With `COc1cc(Nc2nc(-c3ccc(Cl)cc3)c(C)s2)cc(OC)c1OC`, the inhibition result was “inactive”.

For `CSc1ccc(Nc2nc(-c3ccc(Cl)cc3)c(C)s2)cc1`, the inhibition result is “inactive”.

`COc1ccc(Nc2nc(C34CC5CC(CC(C5)C3)C4)cs2)cc1OC`: the inhibition result is “inactive”.

In the case of `CC(C)c1ccc(Nc2nc(-c3ccc(Cl)cc3)cs2)cc1`, the inhibition result is “inactive”.

`COc1cc(/C=C/C(=O)Nc2nccs2)cc(OC)c1OC`: the inhibition was found to be 26.6%.

For the molecule `CC(C)c1ccc(Nc2nc(C34CC5CC(CC(C5)C3)C4)cs2)cc1`, the inhibition result is “inactive”.

For the molecule `COc1ccc(/C=C/C(=O)Nc2nccs2)cc1OC`, the inhibition stood at 26.5%.

Regarding `COc1ccccc1Nc1nc(-c2ccc(Cl)cc2)cs1`, the inhibition entry is “inactive”.

For `Cc1cc(CS(=O)(=O)c2ccccc2)cc(OCc2ccc(CN3CCC[C@@H]3CO)cc2)c1`, the inhibition worked out at 14.7%.

In the case of `FC(F)(F)Oc1ccc(Nc2nc(-c3ccc(Cl)cc3)cs2)cc1`, the inhibition result is “inactive”.

Consider `COc1cc(Nc2nc(-c3ccc(Cl)cc3)cs2)cc(OC)c1OC`, for which the inhibition result was “inactive”.

As for `CSc1ccc(Nc2nc(C34CC5CC(CC(C5)C3)C4)cs2)cc1`, the inhibition turned out to be 18.6%.

As for `CN(C)c1ccc(Nc2nc(C34CC5CC(CC(C5)C3)C4)cs2)cc1`, the inhibition result is “inactive”.

For `COc1cc(Nc2nc(C34CC5CC(CC(C5)C3)C4)cs2)cc(OC)c1OC`, the inhibition came out at 20.8%.

`Cc1csc(Nc2nc(-c3ccc(Cl)cc3)c(C)s2)n1`: the inhibition came out at 19.2%.

For the molecule `OCc1ccc(Nc2nc(-c3ccc(Cl)cc3)cs2)cc1`, the inhibition entry was “inactive”.

`Oc1ccc(Nc2nc(-c3nccs3)cs2)cc1`: the inhibition result is “inactive”.

For the molecule `c1cc2c(cc1Nc1nc(C34CC5CC(CC(C5)C3)C4)cs1)OCCO2`, the inhibition stood at 31.7%.

Consider `Cc1sc(Nc2ccc(O)cc2)nc1-c1ccc(Cl)cc1`, for which the inhibition result is “inactive”.

On to `c1cc2c(cc1Nc1nc(C34CC5CC(CC(C5)C3)C4)cs1)OCO2`, for which the inhibition stood at 41.3%.

For `CSc1ccc(Nc2nc(-c3ccc(Cl)cc3)cs2)cc1`, the inhibition result is “inactive”.

`COc1cc(/C=C/C(=O)Nc2nc(-c3ccc(Cl)cc3)cs2)cc(OC)c1OC`: the inhibition came out at 32%.

Regarding `Oc1ccc(Nc2nc(-c3ccc(Br)cc3)cs2)cc1`, the inhibition was determined as 10.3%.

`COc1ccc(Nc2nc(-c3ccc(Cl)cc3)cs2)cc1`: the inhibition entry is “inactive”.

With `Oc1cccc(Nc2nc(-c3ccc(Cl)cc3)cs2)c1`, the inhibition entry was “inactive”.

For `COc1ccc(Nc2nc(-c3ccc(Cl)cc3)cs2)cc1OC`, the inhibition result is “inactive”.

Turning to `FC(F)(F)c1cc(Nc2nc(-c3ccc(Cl)cc3)cs2)cc(C(F)(F)F)c1`, the inhibition result is “inactive”.

Turning to `CSc1ccc(Nc2nc(C34CC5CC(CC(C5)C3)C4)c(C)s2)cc1`, the inhibition result is “inactive”.

Consider `COc1ccccc1Nc1nc(C23CC4CC(CC(C4)C2)C3)cs1`, for which the inhibition is 19%.

With `Oc1ccc(Nc2nc(-c3ccc(Cl)cc3)cs2)cc1`, the inhibition came to 15.5%.

As for `Cc1csc(Nc2nc(-c3nccs3)cs2)n1`, the inhibition turned out to be 50%.

As to `Clc1ccc(-c2csc(Nc3ccc4c(c3)OCO4)n2)cc1`, the inhibition result is “inactive”.

With `COc1ccccc1Nc1nc(C23CC4CC(CC(C4)C2)C3)c(C)s1`, the inhibition was found to be 41.6%.

Take `CN(C)c1ccc(Nc2nc(-c3ccc(Cl)cc3)cs2)cc1`: the inhibition result is “inactive”.

Regarding `Oc1ccccc1Nc1nc(-c2ccc(Cl)cc2)cs1`, the inhibition result was “inactive”.

In the case of `COc1ccc(Nc2nc(-c3ccc(Cl)cc3)c(C)s2)cc1`, the inhibition result is “inactive”.

As to `Clc1ccc(-c2csc(Nc3ccc4c(c3)OCCO4)n2)cc1`, the inhibition entry is “inactive”.

On to `COc1cc(Nc2nc(C34CC5CC(CC(C5)C3)C4)c(C)s2)cc(OC)c1OC`, for which the inhibition stood at 21.5%.

Consider `COc1ccc(/C=C/C(=O)Nc2nc(-c3ccc(Cl)cc3)cs2)cc1OC`, for which the inhibition stood at 31.7%.

Regarding `Cc1csc(Nc2nc(C34CC5CC(CC(C5)C3)C4)c(C)s2)n1`, the inhibition turned out to be 20.9%.

Tested on in the next data set: not listed separately
Description: Cytotoxicity against human U937 cells at 30 uM after 24 hrs by LDH release assay. It is filed as cell-based. The settings on record: u-937, 24 h. An outline of the steps: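 U937 cells seeded at 1.5 × 10⁴ cells/well, then exposed 24 h to increasing compound concentrations or DMSO vehicle. After centrifugation (250 × g, 4 min), LDH in the supernatant was measured as loss of membrane integrity. Detergent-induced maximum release was set to 100%. Three experiments, mean ± SE.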
A general note: LDH leaks from cells whose membrane has failed.
The molecule `Cc1csc(Nc2nc(-c3nccs3)cs2)n1` yielded an Activity of 0.69%.
